Measurements published in ChEMBL document CHEMBL4665633, “Cereblon versus VHL: Hijacking E3 ligases against each other using PROTACs” (Bioorg Med Chem, 2019).
Calls of active or inactive are those of the source. The rule behind the calls is not given here.

Columns and labels:
Type in all cases: cell-based
[1] = biological target: T1, Protein cereblon/von Hippel-Lindau disease tumor suppressor (Homo sapiens, UniProt P40337+Q96SW2); test: Protac activity at VHL/CRBN in HEK293 cells assessed as pVHL19 protein abundance at 1 uM after 2 hrs by Western blot analysis relative to DMSO
Summary of the method: (§1)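 HEK293 cells (DMEM, 10% FBS, penicillin/streptomycin, L-glutamine; 37 °C, 5% CO2; ≤30 passages) seeded at 1 × 10⁶ per well overnight, then treated with compound at 0.1% v/v final DMSO. Cells were lysed in RIPA with protease inhibitors and benzonase, then clarified. Equal Bradford-quantified protein was immunoblotted for CRBN/VHL. Bands were normalised to β-tubulin and expressed as % of mean 0.1% DMSO vehicle.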

[2] = biological target: T1, Protein cereblon/von Hippel-Lindau disease tumor suppressor; test: Protac activity at VHL/CRBN in HEK293 cells assessed as pVHL19 protein abundance at 1 uM after 12 hrs by Western blot analysis relative to DMSO; summary of the method: as §1
[3] = biological target: T1, Protein cereblon/von Hippel-Lindau disease tumor suppressor; test: Protac activity at VHL/CRBN in HEK293 cells assessed as pVHL19 protein abundance at 1 uM after 24 hrs by Western blot analysis relative to DMSO; summary of the method: as §1
[4] = biological target: T1, Protein cereblon/von Hippel-Lindau disease tumor suppressor; test: Protac activity at VHL/CRBN in HEK293 cells assessed as pVHL30 protein abundance at 1 uM after 12 hrs by Western blot analysis relative to DMSO; summary of the method: as §1
[5] = biological target: T1, Protein cereblon/von Hippel-Lindau disease tumor suppressor; test: Protac activity at VHL/CRBN in HEK293 cells assessed as CRBN protein abundance at 1 uM after 1 hr by Western blot analysis relative to DMSO; summary of the method: as §1
[6] = biological target: T1, Protein cereblon/von Hippel-Lindau disease tumor suppressor; test: Protac activity at VHL/CRBN in HEK293 cells assessed as CRBN protein abundance at 1 uM after 12 hrs by Western blot analysis relative to DMSO; summary of the method: as §1
[7] = biological target: T1, Protein cereblon/von Hippel-Lindau disease tumor suppressor; test: Protac activity at VHL/CRBN in HEK293 cells assessed as pVHL30 protein abundance at 5 nM after 4 hrs by Western blot analysis relative to DMSO; summary of the method: as §1
[8] = biological target: T1, Protein cereblon/von Hippel-Lindau disease tumor suppressor; test: Protac activity at VHL/CRBN in HEK293 cells assessed as pVHL30 protein abundance at 100 nM after 4 hrs by Western blot analysis relative to DMSO; summary of the method: as §1
[9] = biological target: T1, Protein cereblon/von Hippel-Lindau disease tumor suppressor; test: Protac activity at VHL/CRBN in HEK293 cells assessed as pVHL30 protein abundance at 10000 nM after 4 hrs by Western blot analysis relative to DMSO; summary of the method: as §1
[10] = biological target: T1, Protein cereblon/von Hippel-Lindau disease tumor suppressor; test: Protac activity at VHL/CRBN in HEK293 cells assessed as CRBN protein abundance at 50 nM after 4 hrs by Western blot analysis relative to DMSO; summary of the method: as §1
[11] = biological target: T1, Protein cereblon/von Hippel-Lindau disease tumor suppressor; test: Protac activity at VHL/CRBN in HEK293 cells assessed as CRBN protein abundance at 1000 nM after 4 hrs by Western blot analysis relative to DMSO; summary of the method: as §1
[12] = biological target: T1, Protein cereblon/von Hippel-Lindau disease tumor suppressor; test: Protac activity at VHL/CRBN in human HeLa cells assessed as pVHL30 protein abundance at 1 uM after 2 hrs by Western blot analysis relative to DMSO
Summary of the method: (§2)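 HeLa cells seeded overnight, then exposed to 1 µM compound (0.1% v/v DMSO final) over a time course. Cells were DPBS-washed and RIPA-lysed with protease inhibitors and benzonase; equal protein was loaded. Immunoblots for CRBN and VHL isoforms were quantified against β-tubulin and reported relative to the averaged 0.1% DMSO vehicle.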

[13] = biological target: T1, Protein cereblon/von Hippel-Lindau disease tumor suppressor; test: Protac activity at VHL/CRBN in human HeLa cells assessed as pVHL30 protein abundance at 1 uM after 24 hrs by Western blot analysis relative to DMSO; summary of the method: as §2
[14] = biological target: T1, Protein cereblon/von Hippel-Lindau disease tumor suppressor; test: Protac activity at VHL/CRBN in human HeLa cells assessed as CRBN protein abundance at 1 uM after 1 hr by Western blot analysis relative to DMSO
Summary of the method: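 HeLa cells (DMEM, 10% FBS, penicillin/streptomycin, L-glutamine; 37 °C, 5% CO2) seeded at 5 × 10⁵ per well overnight, then treated in 0.1% v/v final DMSO. Cells were lysed in RIPA with protease inhibitors and benzonase, and equal protein was run on SDS-PAGE/nitrocellulose blots probed with anti-CRBN. Bands were normalised to β-tubulin and expressed relative to mean 0.1% DMSO vehicle.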

[15] = biological target: T1, Protein cereblon/von Hippel-Lindau disease tumor suppressor; test: Protac activity at VHL/CRBN in human HeLa cells assessed as CRBN protein abundance at 1 uM after 2 hrs by Western blot analysis relative to DMSO; summary of the method: as §2
[16] = biological target: T1, Protein cereblon/von Hippel-Lindau disease tumor suppressor; test: Protac activity at VHL/CRBN in human HeLa cells assessed as pVHL19 protein abundance at 100 nM after 4 hrs by Western blot analysis relative to DMSO
Summary of the method: (§3)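 HeLa cells (5 × 10⁵, DMEM + 10% FBS, 37 °C, 5% CO₂, ≤30 passages) seeded overnight, then treated 4 h with compound at single or graded concentrations (0.1% v/v DMSO final). RIPA lysates equalised by Bradford; SDS-PAGE and anti-CRBN/anti-VHL immunoblots; bands normalised to β-tubulin and expressed as % of mean DMSO vehicle. DC₅₀ from fit of band intensity versus log[concentration].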

[17] = biological target: T1, Protein cereblon/von Hippel-Lindau disease tumor suppressor; test: Protac activity at VHL/CRBN in human HeLa cells assessed as pVHL19 protein abundance at 5000 nM after 4 hrs by Western blot analysis relative to DMSO; summary of the method: as §3
[18] = biological target: T1, Protein cereblon/von Hippel-Lindau disease tumor suppressor; test: Protac activity at VHL/CRBN in human HeLa cells assessed as pVHL19 protein abundance at 10000 nM after 4 hrs by Western blot analysis relative to DMSO; summary of the method: as §3
[19] = biological target: T1, Protein cereblon/von Hippel-Lindau disease tumor suppressor; test: Protac activity at VHL/CRBN in human HeLa cells assessed as pVHL30 protein abundance at 5000 nM after 4 hrs by Western blot analysis relative to DMSO; summary of the method: as §3
[20] = biological target: T1, Protein cereblon/von Hippel-Lindau disease tumor suppressor; test: Protac activity at VHL/CRBN in human HeLa cells assessed as CRBN protein abundance at 500 nM after 4 hrs by Western blot analysis relative to DMSO; summary of the method: as §3
[21] = biological target: T1, Protein cereblon/von Hippel-Lindau disease tumor suppressor; test: Protac activity at VHL/CRBN in human HeLa cells assessed as pVHL19 protein abundance at 1 uM after 4 hrs by Western blot analysis relative to DMSO; summary of the method: as §2
[22] = biological target: T1, Protein cereblon/von Hippel-Lindau disease tumor suppressor; test: Protac activity at VHL/CRBN in HEK293 cells assessed as induction of CRBN degradation
[23] = biological target: T1, Protein cereblon/von Hippel-Lindau disease tumor suppressor; test: Protac activity at VHL/CRBN in human HeLa cells assessed as reduction in CRBN protein level at 1 uM after 4 hrs by Western blot analysis; summary of the method: as §3
[24] = biological target: T1, Protein cereblon/von Hippel-Lindau disease tumor suppressor; test: Protac activity at VHL/CRBN in human HeLa cells assessed as reduction in CRBN protein level at 10 nM after 4 hrs by Western blot analysis
Summary of the method: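 HeLa cells (ATCC; DMEM, 10% FBS, pen/strep, L-glutamine; 37 °C, 5% CO2; ≤30 passages; mycoplasma-tested) are seeded at 5 × 10⁵ per well overnight, then treated for 4 h with 0.1% v/v DMSO final. Lysis is in RIPA with protease inhibitors and benzonase, and equal protein (Bradford) is loaded. CRBN is immunoblotted, normalized to β-tubulin and expressed as % of mean DMSO vehicle.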

[25] = biological target: T1, Protein cereblon/von Hippel-Lindau disease tumor suppressor; test: Protac activity at VHL/CRBN in human HeLa cells assessed as induction of CRBN degradation at 1 uM after 4 hrs by Western blot analysis relative to control; summary of the method: as §3
[26] = biological target: T1, Protein cereblon/von Hippel-Lindau disease tumor suppressor; test: Protac activity at VHL/CRBN in human HeLa cells assessed as induction of VHL degradation at 1 uM after 1 to 24 hrs by Western blot analysis; conditions: time hrs 1-24; summary of the method: as §2

T1 sequence (P40337 whole entry, looked up): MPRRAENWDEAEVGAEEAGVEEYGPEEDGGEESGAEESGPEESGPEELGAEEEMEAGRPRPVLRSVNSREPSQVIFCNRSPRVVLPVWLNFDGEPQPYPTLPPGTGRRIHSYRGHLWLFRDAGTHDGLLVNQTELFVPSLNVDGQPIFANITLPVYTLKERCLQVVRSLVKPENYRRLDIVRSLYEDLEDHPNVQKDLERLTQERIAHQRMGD
T1 sequence (Q96SW2 whole entry, looked up): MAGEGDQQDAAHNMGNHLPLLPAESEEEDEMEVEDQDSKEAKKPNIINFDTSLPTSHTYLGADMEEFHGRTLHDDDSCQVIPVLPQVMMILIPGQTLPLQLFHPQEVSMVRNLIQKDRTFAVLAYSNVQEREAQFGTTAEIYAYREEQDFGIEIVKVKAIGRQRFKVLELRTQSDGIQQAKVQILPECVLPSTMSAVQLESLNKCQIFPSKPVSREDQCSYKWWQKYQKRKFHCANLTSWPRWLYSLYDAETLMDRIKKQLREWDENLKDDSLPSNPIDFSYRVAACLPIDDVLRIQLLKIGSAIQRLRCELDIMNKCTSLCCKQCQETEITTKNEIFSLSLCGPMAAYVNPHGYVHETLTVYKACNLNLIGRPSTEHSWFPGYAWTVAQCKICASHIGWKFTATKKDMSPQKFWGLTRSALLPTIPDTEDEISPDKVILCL

Cc1ncsc1-c1ccc(CNC(=O)[C@@H]2C[C@@H](O)CN2C(=O)[C@@H](NC(=O)COCCCCCOCCOCCCCCOCC(=O)NCCNc2cccc3c2C(=O)N(C2CCC(=O)NC2=O)C3=O)C(C)(C)C)cc1 (some centres not stated) was tested, and the Activity [1] was 109%, the Activity [2] was 102% and the Activity [3] was 101%. The Activity [4] was 113%, the Activity [5] was 14% and the Activity [6] was 6%. For the same molecule, the Activity [7] was 117%, the Activity [8] was 124% and the Activity [9] was 128%. It also gave an Activity [10] of 91%, an Activity [11] of 23% and an Activity [12] of 89%. For the same molecule, the Activity [13] was 97%, the Activity [14] was 57% and the Activity [15] was 27%. It also gave an Activity [16] of 108%, an Activity [17] of 115% and an Activity [18] of 124%. It also gave an Activity [19] of 143%, an Activity [20] of 33% and an Activity [21] of 100%. For the same molecule, the Activity [22] was “Active”, the Activity [23] was “Active” and the Activity [24] was “inactive”. For the same molecule, the %max [25] was 75%, the Activity [25] was 64% and the Activity [26] was “inactive”.
